# zfTRPN1 agonist: activates the zebrafish TRPN1 channel | HEK293 zebrafish TRPN1-YFP, Fluo-8 calcium fluorescence; 100% = response to 87 µM carbachol | activation, % at 3 µM | hit rate 0.18% among 220,000;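 active means activation above its plate's cutoff, the mean activation of test wells on that plate plus 3 SD, cut at about 19% in these data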;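 further: 0% = DMSO alone and 100% = 87 µM carbachol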
#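 Material: zebrafish TRPN1-YFP in HEK293 cells. Doses: one dose of 3 µM, 0.3% DMSO. Incubation: dye 1 h 37 °C plus 30 min RT. Measured by: intracellular calcium fluorescence with Fluo-8.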
# CHO parental Ca: counter-screen: ATP calcium response change in parental CHO cells; parental CHO-K1, ATP-induced calcium, Fluo-8 fluorescence; inhibition, % at 5.6 µM; hit rate 0.63% among 330,000;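 active means inhibition above that plate's mean sample inhibition plus 3 SD, cut at about 26% in these data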;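 further: 0% = ATP-challenged DMSO wells and 100% = DMSO wells without ATP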
#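 test system = CHO parental line | reagent = ATP stimulus | measured by = intracellular calcium via Fluo-8 no-wash fluorescent dye | control set = ATP and no-ATP DMSO wells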
# TRPML3 agonist: activates the human TRPML3 channel; Q8TDD5; HEK293 TRPML3-YFP, Fluo-8 calcium fluorescence; 100% = the carbachol control signal; activation, % at 3 µM; hit rate 0.29% among 220,000; AID 1448;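 active means activation above its plate's cutoff, the mean activation of the plate's test wells plus 3 SD, cut at about 12% in these data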;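 further: 0% = DMSO only wells and 100% = carbachol wells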
#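 Material: TRPML3-YFP stable HEK293 cells | Dosing: One concentration, 3 µM nominal, 0.3% DMSO | Timing: 125 s total fluorescence read per well | Technique: Fluo-8 calcium dye fluorescence, ex 470-495, em 515-575 nm | Measure: Percent activation from peak-to-basal fluorescence ratio, scaled between DMSO and carbachol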
# OX1R antag-1: blocks the human orexin 1 receptor; CHO/OX1R cells, Fluo-8 calcium fluorescence, orexin A; inhibition, % at 5 µM; hit rate 0.43% among 330,000;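 active means inhibition above its plate's threshold, mean inhibition of all tested compounds on the plate plus 3 SD, cut at about 37% in these data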;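 further: 0% = orexin A challenge wells and 100% = SB-334867-A antagonist wells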
# Target sequence (O43613 whole entry, looked up): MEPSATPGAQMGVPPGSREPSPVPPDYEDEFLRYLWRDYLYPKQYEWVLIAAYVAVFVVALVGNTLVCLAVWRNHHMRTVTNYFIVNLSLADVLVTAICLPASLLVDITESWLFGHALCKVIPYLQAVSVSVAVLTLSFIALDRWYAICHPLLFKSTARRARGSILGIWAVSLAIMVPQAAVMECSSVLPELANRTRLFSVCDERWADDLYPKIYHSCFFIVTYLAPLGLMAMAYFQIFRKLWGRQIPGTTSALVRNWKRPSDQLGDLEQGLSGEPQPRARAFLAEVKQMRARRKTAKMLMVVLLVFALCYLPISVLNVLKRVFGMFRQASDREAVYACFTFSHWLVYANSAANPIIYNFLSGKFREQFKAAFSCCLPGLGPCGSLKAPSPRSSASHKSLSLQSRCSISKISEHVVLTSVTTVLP
# OX1R antag-2: OX1R (human) antagonism. O43613. OX1R-expressing cells, FRET antagonist read-out. inhibition, % at 6.6 µM. hit rate 1.8% among 330,000. AID 485270; in the data active means inhibition mostly above about 38%, no sharp cut-off; inactive means mostly below about 40%;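 further: 0% = agonist challenge alone and 100% = reference antagonist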
# * marks the source's active call; other numbers are inactive results; / = no result given. A selection: hits, their analogues and other compounds. The true share with any hit is near 2.5%.
SMILES,zfTRPN1 agonist,CHO parental Ca,TRPML3 agonist,OX1R antag-1,OX1R antag-2
CC(=O)N1CCN(S(=O)(=O)c2cccc(C(=O)NC3CC3)c2)CC1,/,-6.8,/,-3.7,1.1
CCn1c(SCC(=O)Nc2ccccc2C(=O)OC)nnc1-c1ccc(N)cc1,-0.7,-15.3,-0.1,-5.8,5.5
C/C(=N\Nc1ncnc2sc(C)c(C)c12)c1ccccn1,/,79.4*,/,90.5*,33.7
Nc1ncc(Br)cc1S(=O)(=O)NCCC(=O)NC1CCCCC1,/,-6.8,/,-16.7,22.4
COc1cccc(OC)c1C(=O)Nc1ccc2c3c(cccc13)CC2,-0.4,-18.5,-0.7,-26.8,28.8
Cc1ccc(OCc2nnc(SCc3nc4ccccc4[nH]3)n2Cc2ccco2)cc1,4.9,32.4*,0.2,36.3,61.8
O=C(COc1ncnc2scc(-c3ccccc3)c12)NC1CCCc2ccccc21 (centres undefined),0.6,-8.5,1.1,8.4,72.7*
O=C(COC(=O)CSc1ccc(F)cc1)NNC(=O)c1ccc([N+](=O)[O-])cc1,/,-1.7,/,2.6,59.5*
O=C(OCCOc1cccc(Cl)c1)c1cc(S(=O)(=O)N2CCCCC2)ccc1N1CCOCC1,/,37.6*,/,0.2,-13.7
COc1ccccc1CNC(=O)C(NS(=O)(=O)c1cccc2nsnc12)C(C)C (centres undefined),-0.7,-18.0,0.6,-8.8,76.2*
CCOc1ccc(N(CC(=O)O)S(=O)(=O)c2ccc(F)cc2)cc1,69.8*,-5.9,0.8,-3.2,8.5
CCCCCc1nc2sc3c(c2c(=O)n1NC(=O)c1ccc([N+](=O)[O-])cc1)CC(C)(C)OC3,9.3,-0.4,5.9,-30.2,53.4*
CCN(CC)c1ccc2c(C)c(Cl)c(=O)oc2c1,-3.7,-18.7,-1.3,-22.2,16.3
Cc1cc(C)c(OCC(=O)Nc2ccccc2N2CCOCC2)c(C)c1,24.0*,41.3*,15.2*,43.9*,2.7
COc1ccc(C(=O)Nc2cccc3cccnc23)cc1OC,-1.4,-14.6,0.1,-15.0,49.1*
Cc1ccc(CNC(=O)c2ccc3c(=O)[nH]c4c(C(=O)NCC5CCCO5)sc(=S)n4c3c2)cc1 (centres undefined),0.6,11.2,0.7,-10.9,17.4
Cc1ccc(CN2CCCN(Cc3ccc(F)cc3Cl)S2(=O)=O)cc1,/,46.9*,/,-5.2,-1.6
COc1cccc(NC(=O)C2CCCO2)c1 (centres undefined),/,-8.5,/,-11.7,-10.5
CN(C)CCOc1ccc(-c2c(-c3ccccc3)sc3ccccc23)cc1,/,49.0*,/,64.2*,10.5
O=C(N/C=C/n1cnc2cc(C(F)(F)F)ccc21)c1ccccc1,0.1,50.6*,0.5,-50.5,26.1
O=C(COC(=O)c1ccc[nH]c1=O)NC1CC1,/,3.0,/,-12.0,0.7
CCOC(=O)c1c(C)[nH]c(C(=O)OCC(=O)Nc2ccc(Cl)cn2)c1C,/,-6.3,/,-11.3,-0.4
O=C(Nc1ccc2c(c1)OCO2)Nc1ccc2c(c1)OCO2,0.2,-2.3,0.5,-8.3,4.7
CN1C(=O)C(=O)/C(=C(/O)c2ccc(Br)cc2)C1c1ccc(F)cc1 (centres undefined),/,-4.5,/,-18.1,11.0
O=C(Cn1nc(-c2ccccc2)ccc1=O)NCc1ccc2c(c1)OCO2,0.9,-8.7,0.5,0.1,71.6*
SMILES,zfTRPN1 agonist,CHO parental Ca,TRPML3 agonist,OX1R antag-1,OX1R antag-2
Cc1cc(=O)[nH]c(N/N=C/c2c[nH]c3ccccc23)n1,0.9,7.4,0.2,-6.8,3.1
Cc1cccc(NC(=O)COC(=O)c2ccc([N+](=O)[O-])o2)c1C,1.4,-0.6,0.8,-17.4,64.9
CN(CC(=O)Nc1ccc(Cl)c(S(=O)(=O)N2CCOCC2)c1)C(=O)c1ccc(C#N)cc1,/,-6.6,/,-11.2,0.8
CN(C)CCCN1c2ccc([N+](=O)[O-])cc2CCc2cc([N+](=O)[O-])ccc21,/,-2.6,/,-16.9,26.8
O=C(Nc1cccc([N+](=O)[O-])c1)Nc1ccc2c(c1)CCC2,/,43.2*,/,4.8,61.6*
COC(=O)c1cn(NC(=O)Cc2c(F)cccc2Cl)c(=O)c2ccccc12,-0.8,-5.9,-0.1,-24.6,35.1
O=C(CN1C(=O)C2C3CC(C(Br)C3Br)C2C1=O)N1CCN(Cc2ccccc2)CC1 (centres undefined),26.8*,-4.2,8.0,-11.1,10.0
CCC(=O)Nc1cccc(C2=NOC3(C2)C[C@H](C(N)=O)N(C(=O)Cc2ccc([N+](=O)[O-])cc2)C3)c1 (some centres undefined),/,0.4,/,2.4,22.2
CC(C)N(Cc1nc(-c2ccccc2)no1)C(=O)c1ccc2c(c1)OCO2,-1.6,-12.1,0.2,2.1,49.7*
COc1ccc(-c2cc(C(=O)Nc3cc(OC)cc(C(=O)Nc4cccc(C(F)(F)F)c4)c3)[nH]n2)cc1,/,32.4*,/,21.9,19.9
Cc1ccccc1NC1=C(Cl)C(=O)OC1OC(=O)c1ccccc1C (centres undefined),-2.0,61.2*,-1.4,2.8,25.2
CC1=NN(c2ccccc2)C(=O)/C1=C\C=C1/N(C)c2ccccc2C1(C)C,5.6,28.1*,3.5,41.6*,24.1
Cc1cccc(OCC(=O)Nc2nc3ccc([N+](=O)[O-])cc3s2)c1C,1.2,5.2,0.1,2.1,13.8
COc1ccc(C2CCCN2C(=S)Nc2cccc(Cl)c2C)cc1OC (centres undefined),1.3,-23.0,1.4,-31.0,32.1
O=C(CSc1nnc2n1CCCN2)c1ccc([N+](=O)[O-])cc1,1.6,-20.8,0.5,-15.0,50.9*
O=C(Nc1ccc(S(=O)(=O)Nc2ccccc2)cc1)c1ccc(CN2CCOCC2)cc1,19.5*,5.1,7.2,20.2,22.4
COc1ccc(/C=C2\Oc3cc(OCC(=O)N4CCC[C@H]4C(=O)O)ccc3C2=O)cc1OC,/,-11.0,/,-4.5,51.5*
Cc1ccc(-c2cc(N)n(Cc3ccc(Cl)cc3)n2)cc1,5.3,-11.5,1.8,-11.5,25.8
COc1ccc(C(=O)Nc2cc3c(cc2OC)CCCC3)cc1Br,0.6,31.4*,0.1,8.8,71.9*
CC1CCCC(NC(=O)COC(=O)c2ccccc2[N+](=O)[O-])C1C (centres undefined),-0.3,-15.0,0.1,-19.6,8.3
Cc1nccc(-c2cccc(N/N=C(\C#N)C(=O)c3ccccc3)c2)n1,9.9,6.7,4.8,-14.9,68.8
N/C(=N\OC(=O)C1CC1)c1ccc([N+](=O)[O-])s1,0.4,-1.6,0.2,-13.0,56.0*
O=c1[nH]c(CSc2cccc[n+]2[O-])nc2ccccc12,1.1,-13.0,0.3,-22.9,7.0
O=C(Cn1c2ccccc2c2nc3n(c(=O)c21)CCCS3)Nc1ccccc1,/,-22.0,/,-31.5,52.6
CN(C(=O)CSc1nnc(C(F)(F)F)n1N)C1CCS(=O)(=O)C1 (centres undefined),1.9,-5.0,0.1,-4.7,7.5
CCN(CC)c1ccc(/C=C2/C(=O)c3ccc(C(=O)O)cc3C2=O)cc1,34.5*,46.1,19.1*,82.7*,33.1
CCCCCNC(=O)c1ccc2c(=O)[nH]c3c(C(=O)NCC4CCCO4)sc(=S)n3c2c1 (centres undefined),0.3,1.9,0.2,-26.7,79.3*

# From PubChem BioAssay
